According to ChEMBL document CHEMBL1153402, “Pyrido[2,3-e]-1,2,4-triazolo[4,3-a]pyrazin-1-one as a new scaffold to develop potent and selective human A3 adenosine receptor antagonists. Synthesis, pharmacological evaluation, and ligand-receptor modeling studies” (J Med Chem, 2009):

How the values were obtained:
Adenosine receptor A1 [1] = molecular target: T1, Adenosine receptor A1 (Bos taurus, UniProt P28190); experiment: Displacement of [3H]DPCPX from bovine brain cortical membrane adenosine A1 receptor
T1 sequence (P28190 whole entry): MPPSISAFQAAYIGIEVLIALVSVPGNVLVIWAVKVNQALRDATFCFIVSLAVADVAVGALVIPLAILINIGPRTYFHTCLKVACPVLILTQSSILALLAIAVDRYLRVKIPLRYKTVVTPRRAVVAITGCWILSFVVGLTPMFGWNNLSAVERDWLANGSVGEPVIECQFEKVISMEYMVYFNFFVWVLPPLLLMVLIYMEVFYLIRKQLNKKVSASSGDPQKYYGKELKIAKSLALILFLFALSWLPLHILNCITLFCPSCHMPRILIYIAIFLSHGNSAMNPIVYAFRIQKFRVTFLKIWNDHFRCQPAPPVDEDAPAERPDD

[2] = Displacement of [3H]CGS 21680 from bovine striatal membrane adenosine A2A receptor; design: species or system Bos taurus
Adenosine receptor A3 = molecular target: T2, Adenosine receptor A3 (Homo sapiens, UniProt P0DMS8); experiment: Displacement of [125I]AB-MECA from human cloned adenosine A3 receptor expressed in CHO cells; format: cell-based
T2 sequence (P0DMS8 whole entry): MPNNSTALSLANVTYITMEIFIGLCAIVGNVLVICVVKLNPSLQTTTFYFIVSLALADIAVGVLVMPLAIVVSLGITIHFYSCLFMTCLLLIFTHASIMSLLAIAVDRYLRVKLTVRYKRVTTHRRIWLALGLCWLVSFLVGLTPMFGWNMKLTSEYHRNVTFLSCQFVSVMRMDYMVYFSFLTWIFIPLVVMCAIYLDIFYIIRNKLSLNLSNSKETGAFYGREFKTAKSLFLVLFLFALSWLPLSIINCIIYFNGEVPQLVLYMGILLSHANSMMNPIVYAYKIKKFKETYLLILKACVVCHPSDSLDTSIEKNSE

Bos taurus [3] = species on record: Bos taurus; experiment: Displacement of [3H]CGS 21680 from bovine striatal membrane adenosine A2A receptor at 10 uM
[4] = molecular target: T3, Adenosine receptor A3 (Homo sapiens) (UniProt P0DMS8); experiment: Displacement of [125I]AB-MECA from human cloned adenosine A3 receptor expressed in CHO cells at 1 uM; format: cell-based
T3 sequence (whole entry): T2 sequence (P0DMS8 whole entry)
Outline: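 IC50 from five displacer concentrations, each in triplicate, by nonlinear regression; Ki by Cheng–Prusoff. Ki as mean of four separate assays, each in triplicate; single-point values as percent inhibition of specific binding at 1 μM.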

[5] = molecular target: T4, Adenosine receptor A1 (Bos taurus) (UniProt P28190); experiment: Displacement of [3H]DPCPX from bovine brain cortical membrane adenosine A1 receptor at 10 uM
T4 sequence (whole entry): T1 sequence (P28190 whole entry)

Adenosine receptor A1 [6] = molecular target: T5, Adenosine receptor A1 (Homo sapiens, UniProt P30542); experiment: Displacement of [3H]DPCPX from human cloned adenosine A1 receptor expressed in CHO cells; format: cell-based
T5 sequence (P30542 whole entry): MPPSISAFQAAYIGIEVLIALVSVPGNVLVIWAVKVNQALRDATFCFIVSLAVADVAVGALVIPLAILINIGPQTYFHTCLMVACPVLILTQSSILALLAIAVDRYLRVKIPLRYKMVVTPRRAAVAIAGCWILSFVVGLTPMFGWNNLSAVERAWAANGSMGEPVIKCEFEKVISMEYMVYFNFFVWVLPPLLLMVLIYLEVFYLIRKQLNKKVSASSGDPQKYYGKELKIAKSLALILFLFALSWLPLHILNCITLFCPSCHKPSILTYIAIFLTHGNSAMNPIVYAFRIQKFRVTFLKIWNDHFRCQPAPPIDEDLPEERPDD

Bos taurus [7] = species on record: Bos taurus; experiment: Displacement of [3H]CGS 21680 from bovine striatal membrane adenosine A2A receptor at 20 uM
Outline: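 IC50 from five concentrations in triplicate, nonlinear regression; Ki via Cheng–Prusoff from four assays. Single-point values as percent inhibition at 20 μM.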

[8] = molecular target: T4, Adenosine receptor A1 (Bos taurus); experiment: Displacement of [3H]DPCPX from bovine brain cortical membrane adenosine A1 receptor at 20 uM
Outline: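 Bovine cerebral cortical membranes; [3H]DPCPX displacement (Kd 0.3 nM). IC50 from five displacer concentrations in triplicate; Ki by Cheng–Prusoff, mean of four assays.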

[9] = molecular target: T6, Adenosine receptor A1 (Homo sapiens) (UniProt P30542); experiment: Displacement of [3H]DPCPX from human cloned adenosine A1 receptor expressed in CHO cells at 10 uM; format: cell-based
T6 sequence (whole entry): T5 sequence (P30542 whole entry)
Outline: (§1)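 CHO cell membranes stably expressing hA1 or hA2A; radioligands [3H]DPCPX (hA1, Kd 3 nM) and [3H]NECA (hA2A, Kd 30 nM). IC50 from five displacer concentrations in triplicate, nonlinear regression; Ki by Cheng–Prusoff; four separate assays. Single-point values as percent inhibition of specific binding at 10 μM.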

Adenosine receptor A2a [10] = molecular target: T7, Adenosine receptor A2a (Homo sapiens, UniProt P29274); experiment: Displacement of [3H]NECA from human cloned adenosine A2A receptor expressed in CHO cells; format: cell-based
T7 sequence (P29274 whole entry): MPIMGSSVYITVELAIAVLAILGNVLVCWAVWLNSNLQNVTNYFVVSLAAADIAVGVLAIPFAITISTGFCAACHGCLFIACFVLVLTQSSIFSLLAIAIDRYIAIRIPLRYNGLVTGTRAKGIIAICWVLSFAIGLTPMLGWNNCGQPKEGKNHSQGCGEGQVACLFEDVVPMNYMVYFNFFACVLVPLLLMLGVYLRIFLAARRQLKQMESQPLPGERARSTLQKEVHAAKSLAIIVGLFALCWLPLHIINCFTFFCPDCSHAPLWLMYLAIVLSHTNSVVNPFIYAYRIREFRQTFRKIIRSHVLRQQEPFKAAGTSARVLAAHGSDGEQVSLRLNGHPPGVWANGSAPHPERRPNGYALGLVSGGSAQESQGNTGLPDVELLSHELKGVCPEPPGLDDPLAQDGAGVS

Adenosine receptor A2a [11] = molecular target: T7, Adenosine receptor A2a; experiment: Displacement of [3H]NECA from human cloned adenosine A2A receptor expressed in CHO cells at 10 uM; format: cell-based; outline: as §1

With `Nc1nc2ncccc2n2c(=O)n(-c3ccccc3)nc12` the Ki (Adenosine receptor A1 [1]) was 3.1 nM, the Ki [2] was 92.6 nM and the Ki (Adenosine receptor A3) was 656 nM.
Compound `O=C(c1ccccc1)N(C(=O)c1ccccc1)c1nc2c([N+](=O)[O-])cccc2n2c(=O)n(-c3ccccc3)nc12` has an Activity (Bos taurus [3]) of 0%, an Activity [4] of 27% and an Activity [5] of 39%.
In the case of `Nc1nc2c([N+](=O)[O-])cccc2n2c(=O)n(-c3ccc(O)cc3)nc12`, the Activity [4] is reported as 45%.
In the case of `COc1ccc(-n2nc3c(NC(=O)c4ccccc4)nc4c([N+](=O)[O-])cccc4n3c2=O)cc1`, the Activity (Bos taurus [3]) is reported as 15% and the Activity [5] is reported as 35%.
Compound `Nc1nc2ncccc2n2c(=O)n(-c3ccc(O)cc3)nc12` has a Ki (Adenosine receptor A1 [1]) of 112 nM, a Ki [2] of 832 nM and a Ki (Adenosine receptor A3) of 1340 nM.
`COc1ccc(-n2nc3c(=O)[nH]c4ncccc4n3c2=O)cc1` showed a Ki (Adenosine receptor A1 [6]) of 114 nM, a Ki (Adenosine receptor A3) of 3.3 nM and an Activity (Bos taurus [7]) of 0%. It also gave an Activity [8] of 26%.
Work on `COc1ccc(-n2nc3c(N)nc4ncccc4n3c2=O)cc1` yielded a Ki (Adenosine receptor A1 [1]) of 1100 nM, a Ki [2] of 413 nM and a Ki (Adenosine receptor A3) of 158 nM.
`CC(=O)Nc1nc2c([N+](=O)[O-])cccc2n2c(=O)n(-c3ccccc3)nc12` showed an Activity (Bos taurus [3]) of 36% and an Activity [4] of 18%.
Compound `O=C(O)c1ccc(-n2nc3c(=O)[nH]c4ncccc4n3c2=O)cc1` has an Activity [4] of 0%, an Activity (Bos taurus [7]) of 7% and an Activity [8] of 30%.
Work on `CCOC(=O)c1ccc(-n2nc3c(=O)[nH]c4ncccc4n3c2=O)cc1` yielded an Activity [4] of 0%, an Activity (Bos taurus [7]) of 0% and an Activity [8] of 16%.
For `O=c1n(-c2ccccc2)nc2c(NC3CCCCC3)nc3ncccc3n12`, the Ki (Adenosine receptor A1 [1]) was 0.38 nM, the Ki [2] was 199 nM and the Ki (Adenosine receptor A3) was 15.5 nM. The Activity [9] was 37% and the Ki (Adenosine receptor A2a [10]) was 211 nM.
In the case of `COc1ccc(-n2nc3c(NC(C)=O)nc4c([N+](=O)[O-])cccc4n3c2=O)cc1`, the Activity (Bos taurus [3]) is reported as 7%, the Activity [4] is reported as 36% and the Activity [5] is reported as 0%.
`COc1ccc(-n2nc3c(N(C(=O)c4ccccc4)C(=O)c4ccccc4)nc4c([N+](=O)[O-])cccc4n3c2=O)cc1` gave an Activity (Bos taurus [3]) of 0% and an Activity [5] of 20%.
`O=C(Nc1nc2ncccc2n2c(=O)n(-c3ccccc3)nc12)c1ccccc1` gave a Ki (Adenosine receptor A1 [1]) of 152 nM, a Ki [2] of 7100 nM and a Ki (Adenosine receptor A3) of 70.3 nM. For the same compound, the Activity [9] was 8% and the Ki (Adenosine receptor A2a [10]) was 2240 nM.
Compound `O=c1[nH]c2ncccc2n2c(=O)n(-c3ccc(O)cc3)nc12` has a Ki (Adenosine receptor A1 [1]) of 449 nM, an Activity [4] of 32% and an Activity (Bos taurus [7]) of 0%.
Compound `COc1ccc(-n2nc3c(NC(C)=O)nc4ncccc4n3c2=O)cc1` has a Ki (Adenosine receptor A3) of 41 nM, an Activity [9] of 48% and an Activity (Adenosine receptor A2a [11]) of 29%. The Activity (Bos taurus [7]) was 19% and the Activity [8] was 56%.
`O=c1[nH]c2c([N+](=O)[O-])cccc2n2c(=O)n(-c3ccc(O)cc3)nc12` gave an Activity [4] of 21%.
`O=c1n(-c2ccccc2)nc2c(NC3CCCC3)nc3c([N+](=O)[O-])cccc3n12` gave a Ki (Adenosine receptor A3) of 116 nM.
In the case of `O=c1[nH]c2ncccc2n2c(=O)n(-c3ccccc3)nc12`, the Ki (Adenosine receptor A1 [1]) is reported as 145 nM, the Ki (Adenosine receptor A3) is reported as 251 nM and the Activity (Adenosine receptor A2a [11]) is reported as 0%. It also gave an Activity (Bos taurus [7]) of 12%.
With `COc1ccc(-n2nc3c(N(C(=O)c4ccccc4)C(=O)c4ccccc4)nc4ncccc4n3c2=O)cc1` the Ki (Adenosine receptor A3) was 7.75 nM, the Activity [9] was 0% and the Activity (Adenosine receptor A2a [11]) was 0%. The Activity (Bos taurus [7]) was 0% and the Activity [8] was 17%.
With `O=C(c1ccccc1)N(C(=O)c1ccccc1)c1nc2ncccc2n2c(=O)n(-c3ccccc3)nc12` the Ki (Adenosine receptor A1 [1]) was 70.7 nM, the Ki (Adenosine receptor A3) was 335 nM and the Activity (Bos taurus [7]) was 12%.
For `CCOC(=O)c1ccc(-n2nc3c(N)nc4ncccc4n3c2=O)cc1`, the Activity [4] was 0%, the Activity (Bos taurus [7]) was 17% and the Activity [8] was 39%.
`Nc1nc2ncccc2n2c(=O)n(-c3ccc(F)cc3)nc12` gave a Ki (Adenosine receptor A1 [1]) of 181 nM, a Ki [2] of 1510 nM and a Ki (Adenosine receptor A3) of 490 nM.
With `O=C(Nc1nc2c([N+](=O)[O-])cccc2n2c(=O)n(-c3ccccc3)nc12)c1ccccc1` the Activity (Bos taurus [3]) was 0% and the Activity [5] was 32%.
`O=c1n(-c2ccccc2)nc2c(NC3CCCC3)nc3ncccc3n12` showed a Ki (Adenosine receptor A1 [1]) of 0.47 nM, a Ki [2] of 510 nM and a Ki (Adenosine receptor A3) of 8.4 nM. It also gave an Activity [9] of 36% and a Ki (Adenosine receptor A2a [10]) of 208 nM.
`O=c1[nH]c2c([N+](=O)[O-])cccc2n2c(=O)n(-c3ccccc3)nc12` gave a Ki (Adenosine receptor A3) of 279 nM.
Compound `O=c1n(-c2ccccc2)nc2c(NC3CCCCC3)nc3c([N+](=O)[O-])cccc3n12` has a Ki (Adenosine receptor A3) of 281 nM.
Compound `CCCn1c(=O)c2[nH]c(C3CCCC3)nc2n(CCC)c1=O` [1,3-DIPROPYL-8-CYCLOPENTYLXANTHINE [DPCPX]] has a Ki [2] of 337 nM.
Compound `O=C(Cc1ccccc1)Nc1nc2ncccc2n2c(=O)n(-c3ccccc3)nc12` has a Ki (Adenosine receptor A1 [1]) of 7.15 nM, a Ki [2] of 414 nM and a Ki (Adenosine receptor A3) of 11.7 nM. For the same compound, the Activity [9] was 37% and the Ki (Adenosine receptor A2a [10]) was 208 nM.
`CC(=O)Nc1nc2ncccc2n2c(=O)n(-c3ccccc3)nc12` showed a Ki (Adenosine receptor A1 [1]) of 14 nM, a Ki (Adenosine receptor A3) of 138 nM and an Activity (Bos taurus [7]) of 59%.
Work on `O=c1[nH]c2ncccc2n2c(=O)n(-c3ccc(F)cc3)nc12` yielded a Ki (Adenosine receptor A1 [1]) of 306 nM, a Ki (Adenosine receptor A3) of 590 nM and an Activity (Bos taurus [7]) of 26%.
